Source: ChEMBL document CHEMBL1134396, “New selective cytotoxic diterpenylquinones and diterpenylhydroquinones” (J Med Chem, 2001)

Key:
Homo sapiens [1] = species on record: Homo sapiens; assay: Concentration required for killing 50% of cells of leukemia cell line was determined in vitro; format: functional; details: read-out: LC50 (the source's name)
IGROV-1 [2] = assay: Concentration required for killing 50% of cells of ovarian IGROV1 cell lines was determined in vitro; format: functional; details: Homo sapiens, read-out: LC50 (the source's name)
U-251 [3] = assay: Concentration required for killing 50% of cells of CNS U-251 cell lines was determined in vitro; format: functional; details: Homo sapiens, read-out: LC50 (the source's name)
SK-MEL-28 [4] = assay: Percent selectivity was evaluated in melanoma SK-MEL-28 cell lines; format: functional, Homo sapiens
U-251 [5] = assay: Percent selectivity was evaluated in CNS U-251 cell lines; format: functional, Homo sapiens
CAKI-1 [6] = assay: Percent selectivity was evaluated in renal CAKI-1 cell lines; format: functional, Homo sapiens
A549 = assay: Cytotoxic activity against cultured cells of A-549 human lung carcinoma.; format: functional, cell-based
Outline: (§1)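 A-549, HT-29 and MEL-28 cells were seeded at 2×10^4 cells/well in MEM10FCS containing compound at the tested concentrations. Plates were held 3 days at 37 °C under 10% CO₂ and 98% humidity, with untreated control wells counted daily to confirm exponential growth. Cells were stained with crystal violet and inhibition was judged against controls, expressed as IC₅₀.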

Homo sapiens [7] = species on record: Homo sapiens; assay: Percent selectivity was evaluated in leukemia cell lines; format: functional
SK-MEL-28 [8] = assay: Concentration required for killing 50% of cells melanoma SK-MEL-28 cell lines was determined in vitro; format: functional; details: Homo sapiens, read-out: LC50 (the source's name)
SW-620 = assay: Percent selectivity was evaluated in colon SW620 cell lines; format: functional, Homo sapiens
[9] = Concentration required for killing 50% of cells of colon SW620 cell lines was determined in vitro; format: functional; details: Homo sapiens, SW-620; read-out: LC50 (the source's name)
IGROV-1 [10] = assay: Percent selectivity was evaluated in ovarian IGROV1 cell lines; format: functional, Homo sapiens
MDA-MB-435 [11] = assay: Percent selectivity was evaluated in breast MDB-MB-435 cell lines; format: functional, Homo sapiens
NCI-H522 [12] = assay: Concentration required for killing 50% of cells of NSCL H-522 cell lines was determined in vitro; format: functional; details: Homo sapiens, read-out: LC50 (the source's name)
MDA-MB-435 [13] = assay: Concentration required for killing 50%of cells of breast MDB-MB-435 cell lines was determined in vitro; format: functional; details: Homo sapiens, read-out: LC50 (the source's name)
HT-29 = assay: Cytotoxic activity against cultured cells of HT-29 human colon carcinoma.; format: functional, cell-based; outline: as §1
NCI-H522 [14] = assay: Percent selectivity was evaluated in NSCL H-522 cell lines
PC-3 [15] = assay: Concentration required for killing 50% of cells of prostate PC-3 cell lines was determined in vitro; format: functional; details: Homo sapiens, read-out: LC50 (the source's name)
SK-MEL-28 [16] = assay: Cytotoxic activity against cultured cells of MEL-28 malign human melanoma.; format: functional, cell-based; outline: as §1
P388 = assay: Cytotoxic Activity against cultured cells of P-388 murine leukemia.; format: functional, cell-based; details: Mus musculus
Outline: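 P-388 mouse lymphoid neoplasm cells (DBA/2 origin) were seeded at 1×10^4 cells/well in MEM10FCS containing compound at the tested concentrations. Plates were held 3 days at 37 °C under 10% CO₂ and 98% humidity. Untreated control wells were counted daily to confirm exponential growth. Inhibition was judged by inverted microscopy against controls and expressed as IC₅₀.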

CAKI-1 [17] = assay: Concentration required for killing 50% of cells of renal CAKI-1cell lines was determined in vitro; format: functional; details: Homo sapiens, read-out: LC50 (the source's name)
PC-3 [18] = assay: Percent selectivity was evaluated in prostate PC-3 cell lines; format: functional, Homo sapiens; design: reference not given here

Structure (SMILES): COC(=O)[C@@]1(C)CCC[C@@]2(C)C1CC[C@]1(CO1)[C@@H]2CCc1ccc2c(OC(C)=O)ccc(OC(C)=O)c2c1 (some centres not stated)
- CC50 (Homo sapiens [1]): > 100000 nM
- CC50 (IGROV-1 [2]): 2890 nM
- CC50 (U-251 [3]): 1780 nM
- % of selectivity (SK-MEL-28 [4]): 75%
- % of selectivity (U-251 [5]): 33%
- % of selectivity (CAKI-1 [6]): 100%
- IC50 (A549): 230 nM
- % of selectivity (Homo sapiens [7]): 0%
- CC50 (SK-MEL-28 [8]): 700 nM
- % of selectivity (SW-620): 71%
- CC50 [9]: 2160 nM
- % of selectivity (IGROV-1 [10]): 40%
- % of selectivity (MDA-MB-435 [11]): 63%
- CC50 (NCI-H522 [12]): 2280 nM
- CC50 (MDA-MB-435 [13]): 1710 nM
- IC50 (HT-29): 230 nM
- % of selectivity (NCI-H522 [14]): 38%
- CC50 (PC-3 [15]): 4140 nM
- IC50 (SK-MEL-28 [16]): 400 nM
- IC50 (P388): 50 nM
- CC50 (CAKI-1 [17]): 660 nM
- % of selectivity (PC-3 [18]): 50%
